According to ChEMBL document CHEMBL3808334, “Synthesis and in vitro evaluation of novel triazine analogues as anticancer agents and their interaction studies with bovine serum albumin” (Eur J Med Chem, 2016):

Legend:
Assay type in all cases: functional
MDA-MB-468 [1] = assay: Growth inhibition of human MDA-MB-468 cells assessed as cell growth at 10 uM incubated for 48 hrs by sulforhodamine B assay; conditions: MDA-MB-468, 48 h, read-out: Activity
[2] = Growth inhibition of human DU145 cells assessed as cell growth at 10^-4 M incubated for 48 hrs by sulforhodamine B assay; conditions: DU-145, 48 h, read-out: Activity
Outline: (§1)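 Cells seeded at 5,000–40,000/well according to doubling time and preincubated 24 h at 37 °C, 5% CO2. Time-zero plates were TCA-fixed. DMSO concentrate was diluted in medium with 50 µg/ml gentamicin to give five concentrations (10-fold or ½ log steps), then exposed 48 h. Cells were TCA-fixed, stained with 0.4% SRB and read at 515 nm. Percent growth was taken against time-zero and control; GI50, TGI and LC50 derived.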

[3] = Growth inhibition of human SKOV3 cells assessed as cell growth at 10^-6 M incubated for 48 hrs by sulforhodamine B assay; conditions: SK-OV-3, 48 h, read-out: Activity
SR = assay: Growth inhibition of human SR cells incubated for 48 hrs by sulforhodamine B assay
Outline: (§2)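 Cells were plated at 5,000–40,000 per well according to doubling time and preincubated 24 h at 37 °C in 5% CO2; time-zero plates were then TCA-fixed. Five concentrations (10-fold or ½-log dilutions, DMSO stock) were incubated 48 h. Cells were TCA-fixed, stained with 0.4% SRB and read at 515 nm. GI50 was taken where [(Ti−Tz)/(C−Tz)]×100 = 50.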

[4] = Growth inhibition of human SW620 cells incubated for 48 hrs by sulforhodamine B assay; conditions: SW-620, 48 h; outline: as §2
[5] = Growth inhibition of human HL-60(TB) cells assessed as cell growth at 10^-7 M incubated for 48 hrs by sulforhodamine B assay; conditions: HL-60, 48 h, read-out: Activity
Outline: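 Cells plated at 5,000–40,000/well according to doubling time and preincubated 24 h at 37 °C, 5% CO₂, with time-zero plates TCA-fixed. Drugs were kept as DMSO concentrates at 400× the top concentration and diluted in medium with 50 µg/ml gentamicin. Five 10-fold or ½-log dilutions were run for 48 h, followed by SRB staining and A515. Percent growth = (Ti−Tz)/(C−Tz)×100, or (Ti−Tz)/Tz×100 when Ti<Tz.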

EKVX = assay: Growth inhibition of human EKVX cells assessed as cell growth at 10^-7 M incubated for 48 hrs by sulforhodamine B assay; conditions: read-out: Activity; outline: as §1
MDA-MB-468 [6] = assay: Growth inhibition of human MDA-MB-468 cells incubated for 48 hrs by sulforhodamine B assay; conditions: MDA-MB-468, 48 h; outline: as §2
[7] = Growth inhibition of human SF295 cells assessed as cell growth at 10^-5 M incubated for 48 hrs by sulforhodamine B assay; conditions: SF-295, 48 h, read-out: Activity
[8] = Growth inhibition of human non-small cell lung cancer cells incubated for 48 hrs by sulforhodamine B assay; conditions: Cancer cell lines; for CC50: read-out: LC50 (the source's name)
[9] = Growth inhibition of human RPMI8226 cells incubated for 48 hrs by sulforhodamine B assay; conditions: RPMI-8226, 48 h; outline: as §2
SK-MEL-28 = assay: Growth inhibition of human SK-MEL-28 cells assessed as cell growth at 10^-4 M incubated for 48 hrs by sulforhodamine B assay; conditions: SK-MEL-28, 48 h, read-out: Activity
[10] = Growth inhibition of human SF539 cells assessed as cell growth at 10^-6 M incubated for 48 hrs by sulforhodamine B assay; conditions: SF-539, 48 h, read-out: Activity
NCI-H23 = assay: Growth inhibition of human NCI-H23 cells assessed as cell growth at 10^-4 M incubated for 48 hrs by sulforhodamine B assay; conditions: NCI-H23, 48 h, read-out: Activity
[11] = Growth inhibition of human SF268 cells assessed as cell growth at 10 uM incubated for 48 hrs by sulforhodamine B assay; conditions: SF-268, 48 h, read-out: Activity
[12] = Growth inhibition of human SF268 cells assessed as cell growth at 10^-5 M incubated for 48 hrs by sulforhodamine B assay; conditions: SF-268, 48 h, read-out: Activity
[13] = Growth inhibition of human renal cancer cells incubated for 48 hrs by sulforhodamine B assay; conditions: Cancer cell lines; for CC50: read-out: LC50 (the source's name)
[14] = Growth inhibition of human OVCAR8 cells assessed as cell growth at 10^-4 M incubated for 48 hrs by sulforhodamine B assay; conditions: OVCAR-8, 48 h, read-out: Activity
[15] = Growth inhibition of human OVCAR5 cells assessed as cell growth at 10 uM incubated for 48 hrs by sulforhodamine B assay; conditions: OVCAR-5, 48 h, read-out: Activity
U-251 = assay: Growth inhibition of human U251 cells assessed as cell growth at 10 uM incubated for 48 hrs by sulforhodamine B assay; conditions: U-251, 48 h, read-out: Activity
CCRF-CEM = assay: Growth inhibition of human CCRF-CEM cells assessed as cell growth at 10^-8 M incubated for 48 hrs by sulforhodamine B assay; conditions: read-out: Activity
Outline: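 Leukemia line in the five-dose format: five concentrations from 10-fold or ½-log serial dilutions. Plated at 5,000–40,000 cells per well, preincubated 24 h, then compound added for 48 h at 37 °C, 5% CO₂. Sulforhodamine B absorbance read at 515 nm. Growth is computed against time-zero (Tz) and control (C) readings; GI₅₀ is where [(Ti−Tz)/(C−Tz)]×100 = 50.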

[16] = Growth inhibition of human OVCAR5 cells assessed as cell growth at 10^-4 M incubated for 48 hrs by sulforhodamine B assay; conditions: OVCAR-5, 48 h, read-out: Activity
[17] = Growth inhibition of human OVCAR5 cells assessed as cell growth at 10^-5 M incubated for 48 hrs by sulforhodamine B assay; conditions: OVCAR-5, 48 h, read-out: Activity
NCI-H460 = assay: Growth inhibition of human NCI-H460 cells assessed as cell growth at 10^-7 M incubated for 48 hrs by sulforhodamine B assay; conditions: NCI-H460, 48 h, read-out: Activity
[18] = Growth inhibition of human SF268 cells assessed as cell growth at 10^-6 M incubated for 48 hrs by sulforhodamine B assay; conditions: SF-268, 48 h, read-out: Activity
[19] = Growth inhibition of human SNB19 cells assessed as cell growth at 10 uM incubated for 48 hrs by sulforhodamine B assay; conditions: SNB-19, 48 h, read-out: Activity
[20] = read-out: LC50 (the source's name)
[21] = read-out: pLC50 (the source's name) (converted)

SMILES: Clc1ccc(-c2nc(Nc3ccc(-c4nc5ccccc5[nH]4)cc3)nc(N3CCOCC3)n2)cc1
- growth at 10 µM (MDA-MB-468 [1]): -84%
- growth at 100 µM [2]: -63%
- growth at 1 µM [3]: 102%
- GI50 (SR; read-out: GI50): 0.031 µM
- CC50 (SR; [20]): > 100 µM
- GI50 (SR; read-out: pGI50 (converted)): 0.0309 µM
- CC50 (SR; [21]): > 100 µM
- GI50 ([4]; read-out: GI50): 0.186 µM
- CC50 [4, 20]: 0.742 µM
- TGI ([4]; read-out: TGI): 0.372 µM
- GI50 ([4]; read-out: pGI50 (converted)): 0.186 µM
- CC50 [4, 21]: 0.741 µM
- TGI ([4]; read-out: pTGI (converted)): 0.372 µM
- growth at 0.1 µM [5]: 90%
- growth at 0.1 µM (EKVX): 87%
- GI50 (MDA-MB-468 [6]; read-out: GI50): 0.516 µM
- TGI (MDA-MB-468 [6]; read-out: TGI): 1.82 µM
- GI50 (MDA-MB-468 [6]; read-out: pGI50 (converted)): 0.513 µM
- TGI (MDA-MB-468 [6]; read-out: pTGI (converted)): 1.82 µM
- growth at 10 µM [7]: -85%
- GI50 [8]: 1.15 µM
- TGI [8]: 2.59 µM
- CC50 [8]: 5.58 µM
- GI50 ([9]; read-out: GI50): 0.257 µM
- TGI ([9]; read-out: TGI): 0.682 µM
- GI50 ([9]; read-out: pGI50 (converted)): 0.257 µM
- TGI ([9]; read-out: pTGI (converted)): 0.676 µM
- growth at 100 µM (SK-MEL-28): -24%
- growth at 1 µM [10]: 31%
- growth at 100 µM (NCI-H23): -27%
- growth at 10 µM [11]: -82.7%
- growth at 10 µM [12]: -80%
- GI50 [13]: 1.11 µM
- TGI [13]: 2.25 µM
- CC50 [13]: 5.6 µM
- growth at 100 µM [14]: -79%
- growth at 10 µM [15]: -74.7%
- growth at 10 µM (U-251): -93%
- growth at 0.01 µM (CCRF-CEM): 98%
- growth at 100 µM [16]: -16%
- growth at 10 µM [17]: -79%
- growth at 0.1 µM (NCI-H460): 100%
- growth at 1 µM [18]: 3%
- growth at 10 µM [19]: -81.2%

SMILES: c1ccc2[nH]c(-c3ccc(Nc4nc(N5CCCCC5)nc(N5CCOCC5)n4)cc3)nc2c1
- growth at 10 µM (MDA-MB-468 [1]): -3.66%
- growth at 100 µM [2]: 8%
- growth at 1 µM [3]: 102%
- GI50 (SR; read-out: GI50): 0.731 µM
- CC50 (SR; [20]): > 100 µM
- TGI (SR; read-out: TGI): 5.73 µM
- GI50 (SR; read-out: pGI50 (converted)): 0.724 µM
- CC50 (SR; [21]): > 100 µM
- TGI (SR; read-out: pTGI (converted)): 5.75 µM
- GI50 ([4]; read-out: GI50): 2.34 µM
- CC50 [4, 20]: 74.7 µM
- TGI ([4]; read-out: TGI): 5.87 µM
- GI50 ([4]; read-out: pGI50 (converted)): 2.34 µM
- CC50 [4, 21]: 74.1 µM
- TGI ([4]; read-out: pTGI (converted)): 5.89 µM
- growth at 0.1 µM [5]: 100%
- growth at 0.1 µM (EKVX): 93%
- GI50 (MDA-MB-468 [6]; read-out: GI50): 2.68 µM
- CC50 (MDA-MB-468 [6]; [20]): > 100 µM
- TGI (MDA-MB-468 [6]; read-out: TGI): 6.51 µM
- GI50 (MDA-MB-468 [6]; read-out: pGI50 (converted)): 2.69 µM
- CC50 (MDA-MB-468 [6]; [21]): > 100 µM
- TGI (MDA-MB-468 [6]; read-out: pTGI (converted)): 6.46 µM
- growth at 10 µM [7]: -43%
- GI50 [8]: 2.85 µM
- TGI [8]: 9.66 µM
- CC50 [8]: 9.54 µM
- GI50 ([9]; read-out: GI50): 2.23 µM
- CC50 [9, 20]: > 100 µM
- TGI ([9]; read-out: TGI): 6.58 µM
- GI50 ([9]; read-out: pGI50 (converted)): 2.24 µM
- CC50 [9, 21]: > 100 µM
- TGI ([9]; read-out: pTGI (converted)): 6.61 µM
- growth at 100 µM (SK-MEL-28): -54%
- growth at 1 µM [10]: 89%
- growth at 100 µM (NCI-H23): -26%
- growth at 10 µM [11]: 33.8%
- growth at 10 µM [12]: 5%
- GI50 [13]: 2.46 µM
- TGI [13]: 11.8 µM
- CC50 [13]: 8.29 µM
- growth at 100 µM [14]: -49%
- growth at 10 µM [15]: 73.9%
- growth at 10 µM (U-251): 8.02%
- growth at 0.01 µM (CCRF-CEM): 99%
- growth at 100 µM [16]: -18%
- growth at 10 µM [17]: 16%
- growth at 0.1 µM (NCI-H460): 98%
- growth at 1 µM [18]: 96%
- growth at 10 µM [19]: 10.4%
